# Assay results from the RNAGym collection of RNA variant scans (doi:10.1126/science.aae0568).
# Fewer inactive variants are shown than the library holds.
# B1: tRNA (parent)
# chain: GUUCCGUUGGCGUAAUGGUAACGCGUCUCCCUCCUAAGGAGAAGACUGCGGGUUCGAGUCCCGUACGGAACG
# Variants of: B1
# Assay: yeast fitness relative to wild type (ratio to wild type); higher = fitter; tRNA-Arg(CCU), competitive growth, 37 C, YPD
# In short: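 Variants of the tRNA-Arg(CCU) gene were chemically synthesised with a 3% per-site mutation rate across 69 sites and placed at the native genomic locus in Saccharomyces cerevisiae. Six parallel replicates of the pooled strains were competed in YPD at 37°C for 24 hours, and gene amplicons from the start and end populations were read by 100-nucleotide paired-end sequencing. Darwinian fitness relative to wild type was derived from changes in genotype frequencies. Genotypes required ≥ 100 starting reads, and estimates < 0.5 were set to 0.5.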
row,Variant,yeast fitness
1,GUUCGGUUGGCGAAAUGGUGACGCGUCUCCCUCCAAAGGGGAAGACUGCGGGUUCGAGUCCCGUACGGAACG [C5G U13A A20G U35A A40G],≤ 0.5
2,GUUCGGUAGGCGUAAUGGUAACGCGUCUCCCUCCUAAGGAGAAGACUGCGGGUUCGAGUCCAGUACGGUACG [C5G U8A C62A A69U],≤ 0.5
3,GUUCGGUCGGCAUAAUGGUAACGCGUCACCCUCCUAAGGAGAAGACUGCGGGUUCGAGUCCCGUGCGGAACG [C5G U8C G12A U28A A65G],≤ 0.5
4,GUUCGGUUGGCGAAAUGGUAAGGCGUUUGCCUCCUAAGGUGAAGACUGCGGGUCCGAGUCGCGUACGGAACG [C5G U13A C22G C27U C29G A40U U54C C61G],≤ 0.5
5,GUUCGGUCGGCGUAAUGGUAACGCGUCUCCCUCCUCAGGAGAUGACUGCGGGUUCGAGUCCCGUACGGAACG [C5G U8C A36C A43U],≤ 0.5
6,GUUCGGUCGGCGUAAUGGUAACGCGUCUCCCUCCUAAGGAGAAGACUGCGGGUUCAAGUCCCGUACGGAACG [C5G U8C G56A],0.723
7,GUUCGGUUGGCGAAAUGGUAACGCGUCUCCCUCCUAAGGAGAAGACUGCGGGUUCGAGUCCCGUACGGAACG [C5G U13A],0.906
8,GUUCGGUGGGCGUGAUGGUAACGCGUCUCCCUCCUAAGGAGACGACUACGGGUUCGAGUCCCGUACGGAACG [C5G U8G A14G A43C G48A],0.544
9,GUUCGGUUGGCGAAAUGGUAACGCGUCUCCGUCCUAAGGAGAAGACUGCAGGUUCGAGUCCCGUGCGGAACG [C5G U13A C31G G50A A65G],≤ 0.5
10,GUUCGGUUGGCGAAAUGGUAACGCGUCUCCGUCCUAAGGAGAAGACUGCAGGUUCGAGUCCCGUCCGGAACG [C5G U13A C31G G50A A65C],0.58
11,GUUCGGUAGGCGUAAUGGUAACGCGUCUCCCUCCUAAGGAGAAGACUGCGGCAUCGAGUCCCGUACGGAACG [C5G U8A G52C U53A],≤ 0.5
12,GUUCGGUCGGCGUCAUGGUAACGCGUCUACGUCCUAAGGAGAAGACUGCGGGUACGAGUCCCGUACGGAACG [C5G U8C A14C C29A C31G U54A],≤ 0.5
13,GUUCGGUCGGCGUAAUGGUAACGCGUCUCCCUCCUGAGGCGAAGACUGCGGGUUCGAGUCCCGUACGGAACG [C5G U8C A36G A40C],0.55
14,GUUCGGUCGGCGUAGUGCUAACGCGUCUCCCUCCUAAGGAGAAGACUGCGGGUUCGAGUCCCGUACGGAACG [C5G U8C A15G G18C],≤ 0.5
15,GUUCGGUCGGCGUAAUGGUAACGCGUCUCUCUCCUAAGGAGAAGACUGCGGGUACGAGUCCCGUACGGAACG [C5G U8C C30U U54A],≤ 0.5
16,GUUCGGUCGGCGUAAUGGUAACGCGUCUCCCUCCUAAGGAGAAGACUGCGGGUUCGAGUCCCGUACGGAACG [C5G U8C],0.843
17,GUUCGGUGGGCGUAAUGGUAACGCGUCUCCCUCCUAAGGAGAAGACUGCGGGUUCGAGUCCCGUACGGAACG [C5G U8G],0.527
18,GUUCGGUUGGCGAAAUGGUGACGCGUCUCCCUCCAAAGGGGAAGACUGCGGGUUCGAGUCCCUUACGGAACG [C5G U13A A20G U35A A40G G63U],≤ 0.5
19,GUUCGGUCGGCGUAAUGGUAACGCGUCUCCCUCCUAAGGAGAAGACUGCGGGUUGGAGUCCCGUACGGAACG [C5G U8C C55G],≤ 0.5

row,Variant,yeast fitness
1,GUUCGGUAGGCGUAAUGGUAACGCGUCUCCCUCCUAAGGACAAGACAGCGGGUUCGAGUCACGUACCGAACG [C5G U8A G41C U47A C61A G67C],≤ 0.5
2,GUUCGGUCGGCGUAAUGGUAACGCGUCUCCCUCCUAAGGAGAAGACUGCGGGUUCGAGUACCAUACGGAACG [C5G U8C C60A G63A],≤ 0.5
3,GUUCGGUGGGGGUAAUGGUAACGCGUCUCCCUCCUAAGGAGAAGACUGUGGGUUCGAGUCGCGUACGGAACG [C5G U8G C11G C49U C61G],≤ 0.5
4,GUUCGGUCGGCGUAAUGGUAACGCGUGUCCCUGCAAAGGAGAAGACUGUGGGUUCGAGUCCCGUACGGAACG [C5G U8C C27G C33G U35A C49U],≤ 0.5
5,GUUCGGUGGGGGUAAUGGUAACGCGUCUCCCUCCUAAGGAGAAGACUGAGGCUUCGAGUCCCGUACGGAACG [C5G U8G C11G C49A G52C],≤ 0.5
6,GUUCGGUAGGCGUAAUGGUAACGCGUCUACCUCCCAAGGAGAAGACUGCGGGUUCGAGUCCCGUACGGAACG [C5G U8A C29A U35C],≤ 0.5
7,GUUCGGUCGGGGUAAUGGUAACGCGUCUCCGUCCUAAGGAGAAGACUGCGGGUUCGAGUCCCGUACGGAACG [C5G U8C C11G C31G],≤ 0.5
8,GUUCGGUAGGCGUAAUGGUAACGCGUCCCCCUCCUAAGGAGAAGACUGCGAGUUCGAGUCCCGUACGGCACG [C5G U8A U28C G51A A69C],≤ 0.5
9,GUUCGGUUGGCGAAAUGGUAAGGCGUCUGCCUCCUAAGGUGAAGACUGCGGGUUCGAGUCCUGUACGGAACG [C5G U13A C22G C29G A40U C62U],≤ 0.5
10,GUUCGGUAGGCGUAAUGGUAACGCGUCUCCCUCCUAAGAAGAAGACUGCGGGUUCGAGUCCCGUACGGAACG [C5G U8A G39A],≤ 0.5
11,GUUCGGUAGGCGUAAUGGUAACGCGUCUCCCUCCUAAGAAGAAGACUGCGGGUUUGAGUCCCGUACGGACCG [C5G U8A G39A C55U A70C],0.623
12,GUUCGGUUGGCGAAAUGGUAAGGCGUCUGCCUCCUAAGGUGAAGACUGCGGGUCCGAGUCGCGUACGGAACG [C5G U13A C22G C29G A40U U54C C61G],0.588
13,GUUCGGUCGGCAUAAUGGUAACGCGUCUCCCUCCUAAGGAGAAGAUUGCGGGUUCGAGUCCCGUACGAAACG [C5G U8C G12A C46U G68A],≤ 0.5
14,GUUCGGUAGGCGUAAUGGUAACGCGUCUCCCUCCUUAGGAGGAGACUGCAGGUUCGGGUCCCGUACGGAACG [C5G U8A A36U A42G G50A A57G],≤ 0.5
15,GUUCGGUCGCCGUAAUGGUAACGCGUCUCCCUCCUAAGGAGAAGACUGCGGAUUCGAGUCCCGUACGGAACG [C5G U8C G10C G52A],≤ 0.5
16,GUUCGGUCGGCGUAAUGGUAACGCGUCUCCCUCCUAAGGAGAAGACAGCGGGUUCGAGUCCCGUACGCAACG [C5G U8C U47A G68C],≤ 0.5
17,GUUCGGUCGGAGUAGUGAUAACGCGUCUCGCUCCUAAGGAGAAGACUGCGGGUUCGAGUCCCGUACGGAACG [C5G U8C C11A A15G G18A C30G],≤ 0.5
18,GUUCGGUCGGCGUAAUGGUAACGCGUCUCCCUCCUAAGGAGAAGACUCCGGGUUCGAGUCCCGUACGGAACG [C5G U8C G48C],≤ 0.5
19,GUUCGGUCGGCGUAAUGGUACCGCGUCUCCCUUCUAAGGAGAAGACUGCGGGUUCGAGGCCCGUACGGAACG [C5G U8C A21C C33U U59G],≤ 0.5
